Screening results as filed in PubChem BioAssay.
TNAP inh no acc: blocks human TNAP activity with no phosphate acceptor present. inhibition, % at 20 µM. purified TNAP, CDP-star luminescence, 30 min. P05186. 0.26% of 200,000 active;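 active = tissue-nonspecific alkaline phosphatase inhibition above about 50% at 20 µM in the single-dose screen, limit read from the data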;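 also: 0% = DMSO negative control and 100% = EDTA positive control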
Target sequence (P05186 whole entry, looked up): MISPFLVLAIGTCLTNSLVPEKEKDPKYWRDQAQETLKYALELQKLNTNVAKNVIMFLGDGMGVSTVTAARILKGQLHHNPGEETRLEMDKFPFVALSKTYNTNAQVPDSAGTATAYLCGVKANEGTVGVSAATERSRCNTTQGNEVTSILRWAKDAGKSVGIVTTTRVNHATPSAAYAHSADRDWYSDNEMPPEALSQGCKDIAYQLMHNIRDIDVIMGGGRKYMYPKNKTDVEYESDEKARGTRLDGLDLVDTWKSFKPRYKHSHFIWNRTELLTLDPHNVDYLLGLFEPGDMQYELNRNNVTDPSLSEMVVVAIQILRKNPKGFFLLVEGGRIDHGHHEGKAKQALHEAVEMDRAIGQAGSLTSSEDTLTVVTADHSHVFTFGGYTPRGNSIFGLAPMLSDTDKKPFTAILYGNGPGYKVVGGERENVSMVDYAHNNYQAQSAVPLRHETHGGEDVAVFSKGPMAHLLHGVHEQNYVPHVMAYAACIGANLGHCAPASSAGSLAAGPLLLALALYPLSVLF
Efa HMGR inh: blocks class II HMG-CoA reductase of Enterococcus faecalis | purified E. faecalis HMGR, NADPH absorbance 340 nm kinetic | inhibition, % at 10 µM | 0.41% of 190,000 active | AID 1066;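 active = inhibition above a set limit, the median over all tested compounds plus 3 SD, cut at about 9.5% in these data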;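 also: enzyme runs in reverse so mevalonate oxidation gives rising NADPH absorbance; 0% = complete reaction with DMSO and 100% = background rate lacking mevalonate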
TNAP act hiacc: TNAP (human) activation, high acceptor | P05186 | purified TNAP, CDP-star luminescence, 1 M DEA, 30 min; hits give high values; 0 = EDTA background, 1 = DMSO-only activity | activation factor at 20 µM | 200,000 tested, under 10 active | AID 1136;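 active = activation factor at least 2 at 20 µM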
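Test system – human TNAP · Doses – 20 µM single point · Incubation – 30 min, room temperature · Signal – luminescent substrate turnover signal · Read-out basis – activation factor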
Insulin prom inh: TRM-6 insulin promoter activity inhibition | AID 1273 | 0.9% of 130,000 active | TRM-6 cells, insulin promoter-eGFP reporter, imaging; reporter expression induced with tamoxifen | inhibition, % at 2 µM;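 active = inhibition above the mean plus 3 SD, with well images judged a real hit on visual review, cut at about 60% in these data, passing the limit was not always enough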
TNAP inh hiacc: blocks human TNAP under high phosphate acceptor concentration; inhibition, % at 20 µM; 0.03% of 200,000 active; purified TNAP, CDP-star luminescence, 1 M DEA; AID 1135;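 active = over 50% inhibition of tissue-nonspecific alkaline phosphatase at 20 µM in the single-dose screen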;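 also: plate controls were DMSO wells for no effect and EDTA-quenched wells as full inhibition for full effect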
* hit, by the source's call; ? = inconclusive; . = no result given. Only some compounds are listed: those with a hit (about 1.2% of all), similar ones and a draw of the others.

SMILES | TNAP inh no acc | Efa HMGR inh | TNAP act hiacc | Insulin prom inh | TNAP inh hiacc
COc1ccc(C2CC(c3ccccc3)=NN2C(=O)CN2N=NC3C(=O)N(c4cccc(F)c4)C(=O)C32)cc1 (stereo unspecified) | -23 | -4 | 1 | . | -5
COc1ccc(NC(=O)Cn2cccc2)cc1Cl | -18 | 11* | 1 | . | -3
c1ccc2[nH]c(-c3cscn3)nc2c1 | -13 | 4 | 1.1 | 67* | -5
Nc1ccc2nc(SCC(=O)N3CCOCC3)sc2c1 | -2 | -5 | 1 | 80* | 2
CCN(CC)C(c1ccc(F)cc1)c1nnnn1CC1CCCO1 (stereo unspecified) | -9 | -10 | 1 | 93* | -2
Cc1ccc(NC(=O)CCC(=O)OCc2ccc(Br)cc2)cc1 | -8 | 0 | 1 | -12 | -2
Cc1ccccc1NC(=O)Cn1c(CCC(=O)O)ccc1-c1cccs1 | -15 | 19* | 1 | . | -3
COC(=O)c1cccc(NC(=S)NCc2ccc(F)cc2)c1 | 3 | -4 | 1 | . | 3
COC(=O)c1c(N2C(=O)Nc3ccccc3N2O)sc2c1CCCC2 | -4 | -3 | 1 | 69* | 1
CC(=O)NNc1ncnc2c1cnn2-c1ccc(C)c(C)c1 | -190 | -4 | 1 | 17 | 2
CCN(Cc1ccncc1)C(=O)CCc1nnc(CCC2CCCCC2)o1 | -8 | 12* | 1 | 43 | -2
O=C(CN(C(=O)c1csnn1)c1cccc2c1CCCC2)NC1CCCC1 | -8 | 0 | 1 | -33 | 2
Cc1ccc(S(=O)(=O)N/N=C/c2ccccc2O)cc1[N+](=O)[O-] | -8 | 2 | 1.1 | . | -5
COC(=O)c1ccc(OCC(=O)Nc2ccsc2C(=O)OC)cc1 | -5 | 12* | 1 | . | -1
CCOc1nc(NC(=O)NS(=O)(=O)Oc2cccc(Cl)c2)nc(-c2ccccc2)n1 | -1 | 4 | 1 | 78* | -2
CC1=Nn2c(nnc2-c2cc(-c3ccccc3)n[nH]2)SC1 | 51* | 1 | 1 | 20 | -1
COc1ccccc1NC(=O)C1=C(C)NC(=O)NC1c1ccccc1[N+](=O)[O-] (stereo unspecified) | -2 | 11* | 1 | -67 | -1
O=C(Nc1ccc(N2CCOCC2)c(Cl)c1)c1ccc([N+](=O)[O-])o1 | 0 | 26* | 1 | . | 1
CCOC(=O)C(C)(C)Sc1nc2c(cnn2-c2ccc(Cl)cc2)c(=O)[nH]1 | -4 | -3 | 1 | . | -2
CCOC(=O)/C(C#N)=c1/s/c(=C2\C=Cc3ccccc3N2CC)c(=O)n1CC | 27 | -1 | 0.8 | 10 | 18
CC[C@@H](C)[C@H](NC(=O)OC(C)(C)C)c1nnc(S(=O)(=O)Cc2cc(C)ccc2C)o1 | -5 | -6 | 1 | 72* | 0
CCc1ccc(N2C(=O)CN(Cc3sccc3C)C2=S)cc1 | -13 | 1 | 1.1 | . | -5
Cc1cc(-c2ccc(Cl)s2)n[nH]1 | 55* | 5 | 1.1 | 12 | -6
Clc1ccc(-c2ccc(SCc3ccccn3)nn2)cc1 | 0 | -5 | 1 | 3 | -3
CCOc1cc(CNn2nnnc2N)cc(Cl)c1OCC(=O)NC(C)(C)C | -14 | 2 | 1 | 18 | -4
SMILES | TNAP inh no acc | Efa HMGR inh | TNAP act hiacc | Insulin prom inh | TNAP inh hiacc
CCCCCCCCC(=O)NNC(=O)c1c(O)c2ccccc2n(CCC)c1=O | -58 | -2 | 1 | 0 | -1
CCC(=O)N(Cc1ccco1)c1nc(-c2ccc(OC)cc2)cs1 | -4 | 12* | 1 | 26 | -2
CCOC(=O)c1cc(-c2ccc3c(c2)OCCO3)n[nH]1 | 84* | -7 | 1 | . | -3
O=C(c1ccc2c(c1)[nH]c(=S)n1c3ccccc3nc21)N1CCN(c2ncccn2)CC1 | -6 | 3 | 1 | 34 | 0
CCn1ccnc1CN(C)Cc1cn[nH]c1-c1ccc(F)cc1F | 85* | -3 | 1 | . | -3
COc1ccc(/C=C(\NC(=O)c2ccccc2)C(=O)OC[C@@H]2CCC[N+]3(C)CCCCC23)cc1OC (stereo partly specified) | -11 | -5 | 1 | -45 | 1
Cc1csc(SCCn2c(N3CCOCC3)nc3c2c(=O)[nH]c(=O)n3C)n1 | -9 | -5 | 1 | . | 1
COc1ccc(C(=O)N2CCC(C(=O)Nc3ccccc3C)CC2)cc1OC | -5 | 10* | 1.1 | . | -5
O=C(COc1ccccc1)N1c2ccccc2Sc2ccccc21 | -29 | -4 | 1 | ? | -4
CCC(=O)Nc1ccc2c(c1)nc(CN1CCCCC1)n2C | -4 | 15* | 1 | . | -4
Cc1ccc2nc(-c3sc4nc(C)ccc4c3N)[nH]c2c1 | -11 | 26* | 0.9 | -452 | 6
